Rows were chosen to be rich in hits. Some 4.1% of all compounds tested hit in one or more screens of this group.
STAT1 activator: increases IFN-gamma driven STAT1 reporter signal | NIH 3T3 STAT1-luciferase reporter, luminescence; 100% = IFN-gamma alone, no compound | activation (% of control), % at 5.5 µM | actives 2.6% (n = 200,000);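 active means activation above the screen-wide mean activation plus 3 SD, cut at about 130% in these data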;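 further: raw ratio to IFN-gamma control signal so 100% means no change and 0% no light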
APP 5'UTR act: activates APP 5'UTR luciferase reporter. activation, % at 2 µM. SH-SY5Y APP 5'UTR luciferase reporter, luminescence; zero percent = DMSO vehicle wells. actives 1% (n = 190,000). AID 1276;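 active means activation above a set limit, based on mean plus 3 SD of controls, cut at about 140% in these data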
FLuc inhib CS: counter-screen for luciferase assay inhibitors: firefly luciferase inhibition | P08659 | actives 1.5% (n = 200,000) | inhibition, % at 10 µM | ATPLite firefly luciferase biochemical luminescence, 10 min;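 active means inhibition above about 50% when tested at 10 µM, limit read from the data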
Target sequence (P08659 whole entry, looked up): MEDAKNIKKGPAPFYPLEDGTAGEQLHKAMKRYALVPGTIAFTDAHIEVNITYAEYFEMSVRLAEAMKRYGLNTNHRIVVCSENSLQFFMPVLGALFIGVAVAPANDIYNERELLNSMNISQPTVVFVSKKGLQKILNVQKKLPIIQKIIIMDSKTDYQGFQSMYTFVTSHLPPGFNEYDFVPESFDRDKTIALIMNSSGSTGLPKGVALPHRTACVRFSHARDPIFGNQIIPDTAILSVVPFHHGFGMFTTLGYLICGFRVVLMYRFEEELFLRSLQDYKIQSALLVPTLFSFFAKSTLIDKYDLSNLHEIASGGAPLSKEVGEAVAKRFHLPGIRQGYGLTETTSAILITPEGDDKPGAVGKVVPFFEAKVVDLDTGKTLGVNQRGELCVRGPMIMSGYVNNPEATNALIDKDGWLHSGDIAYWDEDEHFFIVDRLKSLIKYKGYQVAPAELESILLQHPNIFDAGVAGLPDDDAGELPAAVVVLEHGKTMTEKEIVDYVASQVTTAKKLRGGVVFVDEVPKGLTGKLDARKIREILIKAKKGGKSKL
FLuc stim CS: affects firefly luciferase, flagging false hits in luciferase stimulation screens. P08659. ATPlite luciferase biochemical, luminescence, 10 min; 0 = ATP-free wells, 1 = DMSO control. activation factor at 10 µM. 200,000 tested, under 10 active. AID 1027;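 active means luciferase activation factor, scaled between plate controls, of at least 2 with compound at 10 µM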
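System: luciferase plus luciferin reagent, cell-free; medium: PBS as buffer for the ATP substrate; dosing: test compounds dosed from 2 mM stocks in 100% DMSO; timing: 10 min post-reagent at room temperature; measured by: luminescence measurement of luciferase light output; evaluation: luciferase activation, seen as luminescence increase over controls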
NF-kB expr up: NF-kB expression increase, human neuronal cells. NF-kB reporter expression; stronger effect = higher value. AID 1239. actives 1.6% (n = 190,000). fold change at 12.5 µM; in the data active means fold change above about 3.3
Numbers without * were called inactive; · = no result given.

SMILES	STAT1 activator	APP 5'UTR act	FLuc inhib CS	FLuc stim CS	NF-kB expr up
O=C(Nc1cccnc1)c1noc2c1CCCC2	118	37	16	0.8	1.6
COc1ccc(NC(=O)C2(c3ccc(NC(=O)c4ccc(OC)c(OC)c4)cc3)CCCC2)cc1	102	-1	-6	1.1	0.97
O=C(Cn1cc(SCc2ccc(Cl)cc2)c2ccccc21)N1CCOCC1	114	2	-1	1	1.6
COc1ccc(CNC(=O)c2ccc(C(C)(C)C)cc2)cc1	138*	37	3	1	2.8
Cn1c(N/N=C/c2cc3ccccc3nc2Cl)nc2ccccc21	101	121	96*	0	1.1
CCOc1ccc(/C=N/O)cc1	104	-13	0	1	1.2
O=C1/C(=C/c2ccc(F)cc2)SC(=S)N1Nc1ncc(C(F)(F)F)cc1Cl	102	-7	0	1	1.1
Clc1ccc(OCc2nc3ccccc3[nH]2)cc1	144*	184*	70*	0.3	·
O=C(CN1C(=O)C2CC=CCC2C1=O)NCc1ccc2c(c1)OCO2 (stereo not drawn)	99	6	-1	1	1.1
COc1cccc(C(=O)/C=C/Nc2ccc(S(=O)(=O)Nc3ncccn3)cc2)c1	139*	-15	2	1	0.95
CCC1Oc2ccc(C)cc2N(CC(=O)N(Cc2ccc3c(c2)OCO3)CC2CCCO2)C1=O (stereo not drawn)	99	17	-5	1	0.64
CC(=O)c1cccc(NC(=S)NC(=O)c2ccc(C)cc2Cl)c1	131*	-2	9	0.9	1.7
O=C(Nc1ccc(CN2CCOCC2)cc1)c1cc2ccccn2n1	84	86	78*	0.2	0.88
CCOC(=O)C(C)Oc1cccc2c(=O)n(CC(=O)NCc3ccc4c(c3)OCO4)ccc12 (stereo not drawn)	108	6	2	1	0.88
Cc1ccc(C(=O)Nc2ccc3nccnc3c2)cc1	93	145*	89*	0.1	8.4*
Oc1ccc(NC(=S)N=Nc2c(O)[nH]c3ccccc23)cc1	145*	39	-4	1	0.71
OC1CCN(c2c3c(nc4cc(-c5cccc(F)c5)nn24)CCCC3)CC1	118	-5	2	1	0.68
Cc1cc(C)n2nc(SCC(=O)Nc3ccc(F)cc3)nc2n1	93	6	0	1	1.1
CC(=O)c1ccc(NC(=O)/C(=C\c2ccccc2)NC(=O)c2ccco2)cc1	106	5	2	1	0.9
CC(C)C(=O)N1CCN(c2ccc(NC(=O)c3ccc([N+](=O)[O-])o3)cc2)CC1	141*	-57	1	1	0.32
CC1CCN(C(=O)/C=C/c2ccc(C(C)(C)C)cc2)CC1	106	28	10	0.9	2
Nc1ccc2c(c1)Cc1cc([N+](=O)[O-])ccc1-2	134*	7	1	1	1.1
CCN(CC)S(=O)(=O)c1ccc(N2CCOCC2)c(NS(=O)(=O)c2ccc(C(C)C)cc2)c1	103	13	-4	1	1
CCn1c(SCC(=O)N/N=C/C=C\c2ccccc2[N+](=O)[O-])nnc1-c1ccccc1	92	-1	-6	1.1	0.78
Clc1ccc2nc(C3CCN(Cc4ccccc4)CC3)[nH]c2c1	101	-1	-6	1.1	0.95
SMILES	STAT1 activator	APP 5'UTR act	FLuc inhib CS	FLuc stim CS	NF-kB expr up
Cc1csc(NC(=O)c2cccs2)n1	122	49	10	0.9	2.5
NC(=O)CSc1nnc(-c2ccc(S(=O)(=O)N3CCCC3)cc2)n1Cc1ccco1	99	-6	0	1	1.2
CC(C)NS(=O)(=O)c1ccc(NC(=S)NC(=O)c2cccc([N+](=O)[O-])c2)cc1	106	1	-4	1	0.87
O=C(N/N=C/c1cc2c3c(c1O)CCCN3CCC2)c1ccccc1O	106	-85	2	1	1
Cc1ccc(NC(=O)COc2ccccc2[N+](=O)[O-])nc1	95	31	80*	0.2	5.5*
O=C(COc1ccccc1[N+](=O)[O-])Nc1cccnc1	123	-1	21	0.8	1.9
O/N=C/c1cn(-c2ccccc2)nc1-c1ccc2c(c1)OCCO2	104	5	-4	1	1.1
COc1ccc(Oc2nnc(C)c3ccccc23)cc1	130*	38	14	0.9	3.5*
CCCSc1nsc(NC(=O)CCC)n1	131*	194*	26	0.7	6.4*
COC(=O)c1sccc1NC(=O)Nc1ccc(Cl)c(Cl)c1	144*	16	-1	1	2.4
COc1ccc(NC(=O)CN2CCCCC2)cc1	100	15	0	1	1.3
CCn1c(SCC(=O)OCc2ccccc2)nc2c1c(=O)n(C)c(=O)n2C	95	12	3	1	0.99
NC(=O)c1ccccc1NC(=O)/C=C/c1ccccc1	129*	104	82*	0.2	3.6*
COc1cccc(NC(=O)Nc2ccc(C)c(Cl)c2)c1	133*	55	15	0.8	2
CCn1c(=S)sc2c(=O)n(-c3ccccc3)c(SCC(=O)NCc3ccco3)nc21	97	3	-3	1	0.78
CC(C)(C)c1ccc(OCc2ccc(C(=O)N/N=C/c3ccc([N+](=O)[O-])cc3)o2)cc1	131*	21	-1	1	1.3
COC(=O)c1cc(NS(=O)(=O)c2ccc(N3CCOCC3)c(N)c2)cc(C(=O)OC)c1	99	9	-5	1	0.87
CCOc1ccc(C(=O)Nc2cc(C)ccn2)cc1	30	186*	97*	0	3.7*
CCOc1ccc(OCC)c(NC(=O)CSc2nnc(-c3cccnc3)o2)c1	105	7	-4	1	1.5
CNC(=O)c1cc2c(ccc3ccccc32)o1	133*	27	8	0.9	1.3
Cc1ccc(C(=O)Oc2cccc(-n3cnnn3)c2)cc1	135*	118	1	1	2.3
C/C(=N/NC(=O)c1cccs1)c1cccc(N)c1	121	111	8	0.9	2.1
CCN(CC)c1ccc(NC(=S)NC(=O)c2cccs2)cc1	134*	97	4	1	1.9
Cc1ccc(NC(=S)N2CCC(c3ccc(C)cc3)C2)cc1 (stereo not drawn)	122	28	16	0.8	1.6
COc1ccc(Cl)cc1-c1nc(-c2ccc(Br)o2)no1	103	-5	-5	1.1	1.2
SMILES	STAT1 activator	APP 5'UTR act	FLuc inhib CS	FLuc stim CS	NF-kB expr up
Cc1nc2cc(C(=O)O)ccc2s1	143*	50	-6	1.1	2.1
CCNC(=S)N/N=C/c1sc(N2CCCCC2)nc1-c1cccs1	119	16	62*	0.4	1.1
CCOC(=O)c1c(NC(=S)NC(=O)c2ccc(Cn3cc(Cl)cn3)o2)sc2c1CCCCC2	100	-4	-5	1.1	1
Cc1cccc(Sc2c([N+](=O)[O-])ncn2C)c1	101	3	52*	0.5	1.3
Cc1c(/C=C/C(=O)c2ccc(O)cc2)cnn1C	108	79	58*	0.4	2.5
CC(=O)c1ccc(NC(=O)Nc2ccc3c(c2)nc(C)n3C)cc1	128	41	8	0.9	1.9
Clc1ccc(-n2ncc3c(NCCCn4ccnc4)ncnc32)cc1	124	-11	5	1	1.9

Assay outcomes as filed in PubChem BioAssay.
